APJ ag – agonists of human apelin receptor APJ, primary screen, CHO-K1 cells, PathHunter beta-arrestin, luminescence; 0% DMSO wells, 100% apelin; activation, % at 20 µM; 330,000 compounds, 0.11% hits; AID 2520, 2010;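 active means activation more than six SD over the plate average, tested at 20 µM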;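 further: 0% = DMSO alone and 100% = apelin-13 at 10 nM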
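Test system: CHO-K1 APJ beta-arrestin complementation cell line | Compound: Single test compound dose, 20 µM final, 1% DMSO | Incubation: Compound 90 min 25 °C, reagent 1 h | Measured by: beta-gal luminescence | Read-out basis: APJ–arrestin association signal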
CCR6 antagonist – CCR6 receptor antagonists, primary screen, cell-based, CHO-K1, luminescence, beta-arrestin, uHTS | C-C chemokine receptor type 6 (Homo sapiens), P51684 | CHO-K1 CCR6 PathHunter beta-arrestin, CCL20-stimulated | inhibition, % at 20 µM | 340,000 compounds, 0.49% hits | AID 493098, 2011;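 active means compounds whose inhibition of the agonist-driven luminescence signal at 20 µM reaches about 50%, limit read from the data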;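 further: cells stimulated with CCL20 at 14 nM final; plate controls were DMSO with CCL20 for no effect and DMSO without agonist for full effect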
CXCR6 inh – CXCR6 receptor inhibitors, primary screen, cell-based, beta-arrestin, luminescence, CHO-K1 PathHunter, 1536-well | C-X-C chemokine receptor type 6 (Homo sapiens), O00574 | inhibition, % at 20 µM | 360,000 compounds, 0.36% hits; in the data active means inhibition above about 34%, passing the limit was not always enough;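 further: antagonist mode with CXCL16 agonist at 10 nM final; 0% = 10 nM CXCL16 with DMSO and 100% = unstimulated wells without agonist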
EBI2 block – EBI2 receptor antagonists, beta-arrestin recruitment, primary screen, cell-based, luminescence, 7a,25-OHC stimulation, uHTS; 7a,25-OHC stimulated; G-protein coupled receptor 183 (Homo sapiens), P32249; AID 651636, 2012; inhibition, % at 5 µM; 360,000 compounds, 0.81% hits; in the data active means inhibition above about 38%;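 further: enzyme fragment complementation signal reports receptor beta-arrestin coupling in cells; 0% = agonist plus DMSO wells and 100% = wells without agonist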
Target sequence (P32249 whole entry, looked up, the tested form may be a part): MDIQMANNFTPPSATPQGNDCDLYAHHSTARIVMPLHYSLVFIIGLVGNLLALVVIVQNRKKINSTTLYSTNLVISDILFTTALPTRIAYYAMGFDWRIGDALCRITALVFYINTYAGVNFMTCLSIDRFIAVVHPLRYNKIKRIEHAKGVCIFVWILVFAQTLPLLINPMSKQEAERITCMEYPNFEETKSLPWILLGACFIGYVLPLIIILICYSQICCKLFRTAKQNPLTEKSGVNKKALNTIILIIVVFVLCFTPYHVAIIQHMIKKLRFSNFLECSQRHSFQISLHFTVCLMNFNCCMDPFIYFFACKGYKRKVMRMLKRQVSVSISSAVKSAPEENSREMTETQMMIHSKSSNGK
APJ antagonist – antagonists of human apelin receptor APJ, primary screen, CHO-K1 cells, beta-arrestin complementation, luminescence. P35414. inhibition, % at 20 µM. 330,000 compounds, 0.32% hits. AID 2521, 2010;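 active means inhibition above about 40% at 20 µM, limit read from the data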;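 further: cells challenged with 10 nM apelin-13 agonist together with compound; plate controls were apelin-13 plus DMSO wells for no effect and DMSO wells lacking apelin-13 for full effect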
CXCR6 confirm – CXCR6 receptor antagonists, confirmation, cell-based, single concentration, beta-arrestin, luminescence; CHO-K1 CXCR6 PathHunter beta-arrestin; 700 compounds, 65% hits; inhibition, % at 20 µM; shares compounds with CXCR6 inh;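 active means mean inhibition over four retests above 40%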;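 further: receptor stimulated with 10 nM CXCL16 agonist; beta-galactosidase fragment complementation upon beta-arrestin recruitment to receptor; plate controls were CXCL16 plus DMSO for no effect and DMSO without CXCL16 for full effect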
* = called active by the depositor; nt = no result given. Most compounds without a hit are left out; they make up all but 1.5% or so of the library.

SMILES	APJ ag	CCR6 antagonist	CXCR6 inh	EBI2 block	APJ antagonist	CXCR6 confirm
CC(/C=C1\SC(=S)N(NC(=O)c2ccncc2)C1=O)=C\c1ccccc1	1	7	3	14	3	nt
CS(=O)(=O)c1ccc2nc(NC(=O)CN3CCN(Cc4ccccc4)CC3)sc2c1	3	2	40*	0	11	9
Cc1cccc(Cc2cnc(N3C(=N)SC(C)C3=O)s2)c1 (stereo not drawn)	-3	nt	53*	-2	17	73*
CN(Cc1ccccc1)C(=O)c1ccc(Nc2nc(C(N)Cc3ccc(C(F)(F)F)cc3)cs2)nc1 (stereo not drawn)	nt	nt	-4	9	nt	nt
N#Cc1ccc(-c2nc3ccc(Br)cn3c2Cc2ccccc2)cc1	nt	nt	17	30	nt	nt
Cn1cnc([N+](=O)[O-])c1S(=O)(=O)Oc1ccccc1	nt	49	42*	11	nt	60*
O=C(c1ccco1)N1CCN(Cc2cn[nH]c2-c2ccc(F)cc2F)CC1	3	5	57*	-4	12	12
CCC(=O)OCCNc1cc(Sc2nccn2C)c2nonc2c1[N+](=O)[O-]	nt	112*	102*	53*	nt	104*
COc1cccc(OC)c1C(=O)Nc1ccc2nc(C)c(C)nc2c1	0	3	65*	-13	-2	-2
C=C1C(=O)c2sccc2C(c2ccc(OC)c(OC)c2)C1COC(C)=O (stereo not drawn)	nt	92*	94*	60*	nt	97*
CCCCn1nnnc1C(c1ccnc2ccccc12)N1CCN(C/C=C/c2ccccc2)CC1 (stereo not drawn)	nt	nt	9	27	nt	nt
O=C1C(=C(c2ccccc2)N2CCOCC2)Cc2ccccc21	nt	nt	70*	24	nt	78*
Cc1cnc(C)c(Nc2nc(C(N)Cc3ccc(C(F)(F)F)cc3)cs2)n1 (stereo not drawn)	nt	nt	-18	-6	nt	nt
C=CCNc1sc(C(=O)c2ccc(C)cc2)c(N)c1C#N	0	0	55*	4	15	16
COc1ccc(-c2cn(Cc3ccc4c(c3)C(=O)c3ccccc3C4=O)nn2)cc1	19	6	-10	-11	-108	nt
O=C(NNC(=O)c1cccs1)c1cccnc1	1	3	0	-12	10	nt
COc1cc(C(=O)NC(=S)N(C)Cc2ccccc2)cc(OC)c1OC	-6	9	5	2	5	nt
CN(C)CCCN(C(=O)CCS(=O)(=O)c1ccccc1)c1nc2cc3c(cc2s1)OCO3	-1	50*	40*	42*	30	57*
COC(=O)c1ccc(NC(=O)c2cc[n+]([O-])cc2)cc1	-2	2	-4	8	3	nt
CN(C)c1ccc(/C=C2/NC(=O)NC2=O)cc1	-1	4	14	6	3	nt
O=C(Nc1ccccc1)c1nnsc1S(=O)c1ccc(Cl)cc1 (stereo not drawn)	-4	101*	89*	27	21	97*
Cc1ccc(C2CN(CCC(N)=O)C(=O)CO2)cc1 (stereo not drawn)	-3	1	4	-4	-7	nt
CC[N+]1(C)CCC(O)(/C=C/c2ccccc2)C(C(=O)/C=C/c2ccccc2)C1 (stereo not drawn)	nt	63*	40*	25	nt	68*
COC(=O)C[C@H]1C=C[C@@H](NC(=O)c2ccncc2)[C@@H](CO)O1	nt	nt	nt	-5	nt	nt
COC(=O)c1cc(CSc2nc3ccc(C)cc3[nH]2)oc1C	-6	33	43*	23	27	41*
SMILES	APJ ag	CCR6 antagonist	CXCR6 inh	EBI2 block	APJ antagonist	CXCR6 confirm
COc1ccc(NC(=S)NNc2ccc([N+](=O)[O-])cc2S(=O)(=O)Nc2ccc(C)cc2C)cc1	0	77*	49*	14	1	56*
CC(=O)c1cc2cccc(OC3(C)CCN(Cc4ccc(-c5ccccn5)cc4)C3)c2o1 (stereo not drawn)	nt	nt	1	-2	nt	nt
Cc1ccc(NC(=O)c2ccc(Cl)c(N3C(=O)C=CC3=O)c2)cc1	3	nt	94*	-9	-5	25
CCOc1ccc(C(=O)N/N=C/c2cccc3cccnc23)cc1	-3	nt	56*	2	25	64*
CC(=O)c1cccc(-c2ccnc3c2CC(C(=O)Nc2ccc(C(C)C)cc2)O3)c1 (stereo not drawn)	nt	nt	-2	0	nt	nt
C=C(C)c1cccc(C(C)(C)NC(=O)NC(c2ccccc2)c2ccc(OC)cc2)c1 (stereo not drawn)	-4	13	45*	0	1	13
COC(=O)[C@@]1(Sc2ccc(C)cc2)CC(=O)N(C(=O)/C=C/c2ccccc2)[C@@H]1c1ccccc1	nt	nt	6	21	nt	nt
COc1cccc(OCC(O)CN2CCC(CN3C(=O)c4cccc5cccc(c45)C3=O)CC2)c1 (stereo not drawn)	0	14	-12	27	-22	nt
COCC1CCCCN1C(=O)c1ccc2oc(CCc3ccccc3)nc2c1 (stereo not drawn)	-4	3	37*	0	2	22
O=C(CSc1nccn1-c1ncc(C(F)(F)F)cc1Cl)c1ccc(Br)cc1	-5	74*	80*	2	12	-1
CCOc1ccc(NC(=O)Cn2sc3nc(C)cc(C)c3c2=O)cc1	0	29	38*	16	-30	35
Cc1nc2c(OCc3ccc(C(F)(F)F)cc3)cccn2c1N(C)CC1CC1	nt	nt	47*	22	nt	24
CC1(C(=O)NS(=O)(=O)C2CC2)CCCN(C(=O)Cc2ccc3ccccc3c2)C1 (stereo not drawn)	nt	nt	2	1	nt	nt
COc1ccc(C(OCC(O)CNCCc2ccc(S(N)(=O)=O)cc2)c2ccc(OC)cc2)cc1 (stereo not drawn)	-2	8	4	-4	-4	nt
CNC[C@@H](CC1CCCCC1)NC[C@H](CC(C)C)NCCc1cccc(C(F)(F)F)c1	-8	41	42*	-12	15	37
C=CC[C@@H](CC(=O)N(CCO)Cc1ccccc1)C(=O)N[C@@H](COC(=O)[C@@H](CC=C)Cc1ccc(F)cc1)Cc1ccccc1	-5	28	42*	8	5	23
Nc1cccc2c1C(=O)N(C(=O)/C=C/c1cccc(F)c1)C2=O	1	53*	50*	0	20	45*
CC(Oc1cccc(Cl)c1)C(=O)Nc1nc(-c2ccccn2)cs1 (stereo not drawn)	-11	87*	70*	-1	30	78*
Cn1nc([N+](=O)[O-])nc1Sc1cccc2cccnc12	-2	38	44*	-6	-4	41*
CCN(CC)CC(C)(C)C(=O)/C=C/c1ccc(/C=C/C(=O)C(C)(C)CN(CC)CC)cc1	nt	113*	98*	78*	nt	95*
O=C(C=Cc1ccccc1)c1ccc([N+](=O)[O-])cc1	nt	-1	1	7	nt	nt
